Screens from PubChem.
TRPC4 PAM – TRPC4 (mouse) allosteric potentiation. B-score at 10 µM. actives 0.42% (n = 310,000). HEK293 TRPC4beta/mu-opioid, DAMGO EC20, Fluo-4 Ca2+ flux; hits give high values. AID 2227;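 active = B-score of calcium response area above 5 SD of library B-scores, with initial fluorescence ratio within 5 SD of library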;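 note: B-score of integrated fluorescence ratio over time as area under calcium response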
Target sequence (Q9QUQ5 whole entry, looked up): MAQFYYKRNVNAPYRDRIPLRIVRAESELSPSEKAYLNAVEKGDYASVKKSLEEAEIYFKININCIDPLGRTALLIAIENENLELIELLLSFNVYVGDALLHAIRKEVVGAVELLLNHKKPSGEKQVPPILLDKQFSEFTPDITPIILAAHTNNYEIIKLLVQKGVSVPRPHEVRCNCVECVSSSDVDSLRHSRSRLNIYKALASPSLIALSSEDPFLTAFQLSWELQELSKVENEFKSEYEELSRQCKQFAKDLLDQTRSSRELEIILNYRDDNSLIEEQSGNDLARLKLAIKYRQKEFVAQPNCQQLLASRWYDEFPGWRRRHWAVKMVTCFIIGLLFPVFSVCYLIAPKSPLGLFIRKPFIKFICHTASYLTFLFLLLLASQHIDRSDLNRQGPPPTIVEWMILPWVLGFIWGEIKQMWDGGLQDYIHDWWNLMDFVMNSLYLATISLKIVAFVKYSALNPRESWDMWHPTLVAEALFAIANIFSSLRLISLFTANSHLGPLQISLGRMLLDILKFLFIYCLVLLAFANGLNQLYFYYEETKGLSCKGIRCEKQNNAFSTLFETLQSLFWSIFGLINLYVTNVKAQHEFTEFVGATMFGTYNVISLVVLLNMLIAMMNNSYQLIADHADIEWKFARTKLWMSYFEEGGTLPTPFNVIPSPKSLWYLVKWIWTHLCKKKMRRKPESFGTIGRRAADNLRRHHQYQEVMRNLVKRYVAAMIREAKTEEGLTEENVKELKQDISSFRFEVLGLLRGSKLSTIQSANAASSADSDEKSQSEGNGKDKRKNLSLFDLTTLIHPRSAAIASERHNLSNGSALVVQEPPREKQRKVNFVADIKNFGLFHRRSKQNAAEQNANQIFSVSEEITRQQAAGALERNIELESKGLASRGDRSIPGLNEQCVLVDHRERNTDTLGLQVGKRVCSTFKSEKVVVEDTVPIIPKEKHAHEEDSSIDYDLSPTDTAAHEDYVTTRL
TRPC6 act – activators of mouse TRPC6 channel | B-score at 10 µM | Q61143 | actives 0.13% (n = 310,000) | HEK293-TRPC6 membrane potential dye fluorescence; hits give high values | AID 2550;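 active = B-score of the integrated fluorescence ratio above library mean plus 3 SD, and starting fluorescence ratio within library mean plus 5 SD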;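 note: higher score means more depolarization so channel activation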
TRPC6 inhibitor – inhibitors of mouse TRPC6 channel | HEK293-TRPC6, membrane potential dye, ACh-evoked depolarization; hits give low values | B-score at 10 µM | actives 1.1% (n = 310,000) | AID 2553;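 active = B-score under library mean minus 3 SD, initial fluorescence not abnormally high, positive integrated signal ratio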;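 note: B-score derived from integrated fluorescence ratio over the kinetic read; more negative B-score means stronger inhibition of depolarization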
TRPC4 act – opens the mouse TRPC4 cation channel. Q9QUQ5. B-score at 10 µM. AID 2237. HEK293 TRPC4beta/mu-opioid, Fluo4 calcium fluorescence; hits give high values. actives 0.49% (n = 310,000);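 active = B-score above 5 SD of library B-scores, and initial fluorescence ratio not above library mean plus 5 SD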;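 note: positive B-score marks a calcium rise read as TRPC4 activation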
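Incubation: 45 min room-temperature Fluo4 loading, 110 s read / System: HEK293 cells stably co-expressing mouse TRPC4beta and mu-opioid receptor / Signal: Fluo4 fluorescence, kinetic / Control set: buffer (low) and maximal DAMGO (high) / Measure: integrated baseline-normalised fluorescence ratio, converted to per-well B score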
TRPC4 inh – blocks the mouse TRPC4 cation channel; HEK293 TRPC4beta/mu-opioid, DAMGO-evoked Fluo4 calcium flux; hits give low values; actives 0.39% (n = 300,000); B-score at 10 µM; Q9QUQ5;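 active = B-score over 3 SD under the library average, no early fluorescence shift, positive overall ratio signal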
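Assay system – HEK293 line stably carrying TRPC4beta and mu-opioid receptor · Doses – single dose · Detection – Fluo4 calcium-dye fluorescence, kinetic read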
TRPC4 spec 2 – mouse TRPC4 off-target activity of TRPC6 inhibitors, second screen; shares compounds with TRPC6 inhibitor; HEK293 TRPC4/MOR, membrane potential dye fluorescence; channel activated by saturating DAMGO dose; inhibition, % at 10 µM; actives 42% (n = 920); AID 2776;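 active = compounds whose fluorescence signal differed from control wells by over 3 SD, either direction, in both duplicate plates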
TRPC4 spec – tests whether TRPC6 inhibitors also affect mouse TRPC4. activity change, negative = inhibition, % at 10 µM. HEK293 TRPC4/mu-opioid, membrane potential fluorescence. shares compounds with TRPC6 inhibitor. AID 2777. actives 61% (n = 920);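 active = rise or fall in signal beyond 3 SD of buffer-only wells in both replicate plates, either sign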;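 note: integrated kinetic ratio of fluorescence range over baseline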
HEK293 MPD ctr 2-1 – second counter-screen for TRPC6 inhibitors: parental HEK293 cells; signal change vs control, % at 10 µM; actives 31% (n = 920); shares compounds with TRPC6 inhibitor; parental HEK293 membrane potential dye fluorescence; maximal acetylcholine challenge after compound addition;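 active = membrane potential signal moving either way by over 3 SD of the maximum-effect control, in both duplicate plates, meaning non-specific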
HEK293 MPD ctr-1 – checks TRPC6 inhibitor effects in parental HEK293 cells; shares compounds with TRPC6 inhibitor; parental HEK293 membrane potential dye fluorescence; membrane potential signal change, % at 10 µM; actives 60% (n = 920);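 active = membrane potential signal shifting up or down by more than 3 SD of buffer-only wells, on both duplicate plates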
HEK293 MPD ctr-2 – parental HEK293 nonspecific activity of TRPC6 modulators; AID 488924; membrane potential dye fluorescence; shares compounds with TRPC6 inhibitor; actives 51% (n = 2,400); membrane potential signal change, % at 10 µM;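 active = membrane potential signal moves up or down beyond 5 SD from buffer-only wells, on both duplicate plates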
HEK293 MPD ctr 2-2 – parental HEK293 nonspecific activity of TRPC6 modulators, second screen; actives 14% (n = 2,400); membrane potential dye fluorescence; after compound, maximal acetylcholine stimulation; AID 488926; inhibition, % at 10 µM; shares compounds with TRPC6 inhibitor;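 active = membrane potential signal drops by more than 5 SD from the mean control signal, in both duplicate plates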;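 note: plate controls were acetylcholine ECmax control wells for no effect and buffer only wells for full effect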
TRPC4/MOR mod – tests whether TRPC6 modulators also affect mouse TRPC4; shares compounds with TRPC6 inhibitor; HEK293 TRPC4/mu-opioid, membrane potential fluorescence; percent change from control (negative = decrease, positive = increase), % at 10 µM; actives 69% (n = 2,400);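 active = membrane potential signal moved up or down beyond 5 SD of buffer control wells, in both duplicate plates, actives on both sides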;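 note: plate controls were assay buffer wells for no effect and DAMGO maximal-effect wells for full effect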
TRPC4/MOR inh 2 – second selectivity test of TRPC6 modulators against mouse TRPC4 | shares compounds with TRPC6 inhibitor | HEK293 TRPC4/mu-opioid, membrane potential dye fluorescence; stimulated with maximal-effect DAMGO | inhibition, % at 10 µM | actives 55% (n = 2,400);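 active = drop in membrane potential signal beyond 5 SD of the control wells in both duplicate plates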;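 note: TRPC4 counter screen for TRPC6 hits run under conditions tuned for TRPC6 not TRPC4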
TRPC6 block conf – confirmation of mouse TRPC6 inhibitors; shares compounds with TRPC6 inhibitor; HEK293-TRPC6, membrane potential dye, ACh-evoked depolarization; inhibition, % at 10 µM; actives 43% (n = 3,300); AID 488960;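 active = fluorescence ratio falls more than 5 SD below the full-stimulation control mean, in both duplicate runs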;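 note: integrated fluorescence ratio of peak minus minimum over baseline after agonist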
TRPC6 act conf – confirmation of mouse TRPC6 activators. shares compounds with TRPC6 inhibitor. AID 488961. activation, % at 10 µM. HEK293-TRPC6 membrane potential dye fluorescence, FDSS. actives 11% (n = 2,800);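 active = ratio signal rise beyond 5 SD above unstimulated control wells' mean, seen in both duplicate runs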;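 note: plate controls were buffer EC0 wells for no effect and acetylcholine ECmax response for full effect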
* = called active by the depositor; i = inactive; · = no result shown. The list is not random: actives were taken first. Their share in the collection is about 2.3%.

SMILES	TRPC4 PAM	TRPC6 act	TRPC6 inhibitor	TRPC4 act	TRPC4 inh	HEK293 MPD ctr-2	HEK293 MPD ctr 2-2	TRPC4/MOR mod	TRPC4/MOR inh 2	TRPC6 block conf	TRPC6 act conf	others
CCOC(=O)c1c(C)oc2c(CC(=O)c3ccccc3)c(Cl)c(O)c(O)c12	i	i	-9*	i	i	·	·	·	·	i	i	TRPC4 spec 2=i;TRPC4 spec=i;HEK293 MPD ctr 2-1=i;HEK293 MPD ctr-1=i
Cc1cc(NCCCN2CCOCC2)n2nc(C)c(-c3ccccc3)c2n1	i	i	-6.06*	i	i	-171.0%*	i	-31.0%*	38.0%*	i	i
CN(Cc1c(F)cccc1Cl)C(=O)c1ccc(NC(=O)CC2SC(N3CCCC3)=NC2=O)cc1 (configuration not stated)	i	i	i	i	i	·	·	·	·	·	·
CS(=O)(=O)N1CCC(C(=O)Nc2ccc(F)cc2F)CC1	i	i	-6.35*	i	i	i	i	12.0%*	i	i	·
Cc1ccc(NS(=O)(=O)c2cc(NC(=O)c3ccc4c(c3)NC(=O)CS4)ccc2C)c(C)c1	i	i	i	i	i	·	·	·	·	·	·
Cc1ccc(-c2nc(N3CCN(C)CC3)c3ccccc3n2)cc1	i	i	-9.01*	i	i	·	·	·	·	i	i	TRPC4 spec 2=i;TRPC4 spec=-20.6%*;HEK293 MPD ctr 2-1=i;HEK293 MPD ctr-1=-360.5%*
CC(C)c1ccc(S(=O)(=O)N2CCN(C(=O)C3CCCCC3)CC2)cc1	i	i	i	i	i	·	·	·	·	·	·
CC(Nc1nc(-c2ccccc2O)nc2ccccc12)c1ccccc1 (configuration not stated)	i	i	i	i	i	·	·	·	·	·	·
CCN(CC)c1ccc(C2Nc3cccc4cccc(c34)N2)cc1	i	i	-5.46*	i	i	i	i	i	i	i	i
Cc1cc(C(=O)Nc2ccccc2C(=O)O)ccc1NC(=O)COc1cccc(C)c1C	i	i	i	i	i	·	·	·	·	·	·
COc1ccc(N=c2cc(-c3ccc(OC)cc3)oc3ccccc23)cc1	i	i	-5.54*	i	i	-109.0%*	i	-25.5%*	52.0%*	38.0%*	i
COC(=O)c1ccccc1NC(=O)COC(=O)C1CCCCC1	i	i	-5*	i	i	141.5%*	i	31.0%*	i	41.0%*	·
Cc1cc(=O)n2nc(N3CCCC(C(=O)N4CCc5ccccc54)C3)sc2n1 (configuration not stated)	i	i	-8.73*	i	i	·	·	·	·	i	i	TRPC4 spec 2=i;TRPC4 spec=i;HEK293 MPD ctr 2-1=i;HEK293 MPD ctr-1=i
CCN(CC)CCCN(C(=O)c1cccc(C)c1)c1nc(-c2ccc(OC)cc2)cs1	i	i	-6.13*	i	i	i	i	-13.5%*	86.5%*	83.0%*	i
Cc1cccc(Nc2cc(C)nc3ccccc23)c1	i	i	-6.03*	i	i	-139.5%*	59.5%*	-26.0%*	73.0%*	66.0%*	i
CCN1CCN(CCn2c(=S)[nH]c3ccccc3c2=O)CC1	i	i	-6.33*	i	i	i	i	i	i	41.0%*	i
CCN1CCN(c2cc(C)c3cc(NC(=S)NCCN(C)C)ccc3n2)CC1	i	i	i	i	i	·	·	·	·	·	·
Fc1ccccc1CNCCC(Cc1ccccc1)c1ccc2c(c1)OCO2 (configuration not stated)	i	i	-6.28*	70*	-8*	119.0%*	i	47.5%*	69.0%*	i	·
Cc1cc(C)n(S(=O)(=O)c2ccccc2[N+](=O)[O-])n1	i	i	i	i	i	·	·	·	·	·	·
CCCCN1CC[C@H]2C=CC[C@@H](C(=O)Nc3nccs3)[C@H]2C1=O	i	i	i	i	i	·	·	·	·	·	·
Cc1cccc(C(=O)N2CCc3ccccc3C2)c1[N+](=O)[O-]	i	i	-5.31*	i	i	i	i	15.5%*	i	i	i
CC1CCN(C(=O)c2ccc3c(c2NCCO)C(=O)c2ccccc2C3=O)CC1	i	i	-7.74*	i	i	-209.0%*	i	-35.0%*	76.0%*	51.0%*	i
O=C(Nc1oc2ccc(Cl)cc2c(=O)c1-c1ccc(F)cc1)c1ccco1	i	i	i	i	i	·	·	·	·	·	·
C[C@H](NC(=O)[C@H](Cc1ccccc1)n1c(=O)[nH]c2ccccc2c1=O)C(=O)N1CCC[C@H]1C(=O)O	i	i	i	i	i	·	·	·	·	·	·
COc1ccc2occ(C(=O)c3coc4ccc(O)c(CN(C)C)c34)c2c1	i	i	-12.5*	i	i	-146.5%*	i	-33.5%*	83.5%*	67.0%*	i
CCOc1ccc(NC(=O)C2C(C(=O)O)C3(Cl)C(Cl)=C(Cl)C2(Cl)C3(Cl)Cl)cc1 (configuration not stated)	i	13.2*	i	i	i	250.5%*	i	33.0%*	i	i	105.5%*
COc1nc(-c2cccc([N+](=O)[O-])c2)nc2ccccc12	i	i	i	i	i	·	·	·	·	·	·
